Experimental data: ChEMBL document CHEMBL4265978, “In search of constrained FTY720 and phytosphingosine analogs as dual acting anticancer agents targeting metabolic and epigenetic pathways” (Eur J Med Chem, 2018)
The source made the active and inactive calls. The rule behind the calls is not given here.

Tests used:
FL5.12 [1] = experiment: Cytotoxicity against mouse FL5.12 cells after 48 hrs by DAPI or propidium iodide staining-based flow cytometric analysis; type: functional, cell-based; settings: FL5.12, 48 h
In short: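 FL5.12 (murine hematopoietic, IL-3-dependent) cells treated at 25,000/mL; viability read at 48 h by DAPI or propidium iodide dye exclusion on flow cytometry. IC50 fitted, reported with 95% confidence interval.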

FL5.12 [2] = experiment: Downregulation of CD98 expression in mouse FL5.12 cells at 10 uM after 3 hrs by DAPI staining-based FACS analysis relative to control; type: functional
In short: (§1)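 FL5.12 cells plated at 225-250,000/mL and treated 3 h. 150-200,000 cells stained in triplicate on ice for 30 min with PE-anti-mouse CD98, with PE rat IgG2a κ as isotype control. Read by flow cytometry, gated on viable cells (DAPI exclusion or scatter). Loss given as mean of at least 2 biological replicates.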

FL5.12 [3] = experiment: Downregulation of CD98 expression in mouse FL5.12 cells at 40 uM after 3 hrs by DAPI staining-based FACS analysis relative to control; type: functional; in short: as §1
FL5.12 [4] = experiment: Cytotoxicity against mouse FL5.12 cells assessed as vacuole formation at 40 uM after 3 hrs by […]; type: functional, cell-based
In short: (§2)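 FL5.12 cells treated at 200,000/mL for 3 h, then imaged at 100× by brightfield/DIC. At least 5 images per condition, at least 2 biological replicates. Two researchers scored each replicate independently: 0 no vacuoles, + some cells, ++ most cells with at least 1 vacuole, +++ all cells heavily vacuolated.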

[5] = target: T1, Histone deacetylase (Homo sapiens) (UniProt Q13547+O15379+Q9UBN7+Q92769+Q9UQL6+Q8WUI4+Q9BY41+Q96DB2+P56524+Q9UKV0+Q969S8); experiment: Inhibition of HDAC in human HeLa cell extract at 10 to 20 uM after 15 to 30 mins by COLOR DE LYS-based colorimetric method; type: protein assay
In short: (§3)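 Recombinant HDAC1 or HeLa extract incubated with acetylated lysine substrate at 37°C for 15-30 min. Developer then added: 10-15 min at 37°C with absorbance at 405 nm (colorimetric kit), or 15 min at RT with fluorescence at ex 355/em 460 nm, corrected using ± trichostatin A.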

FL5.12 [6] = experiment: Cytotoxicity against mouse FL5.12 cells assessed as vacuole formation at 10 uM after 3 hrs by […]; type: functional, cell-based; in short: as §2
FL5.12 [7] = experiment: Cytotoxicity against mouse FL5.12 cells assessed as vacuole formation at 2.5 uM after 3 hrs by […]; type: functional, cell-based; in short: as §2
FL5.12 [8] = experiment: Downregulation of CD98 expression in mouse FL5.12 cells at 2.5 uM after 3 hrs by DAPI staining-based FACS analysis relative to control; type: functional; in short: as §1
[9] = target: T2, Histone deacetylase (Mus musculus) (UniProt Q8VH37+Q9Z2V6+Q9Z2V5+O09106+Q8C2B3+P70288+O88895+Q91WA3+Q99N13+Q6NZM9+Q6P3E7); experiment: Inhibition of HDAC in MEF assessed as increase in histone H3K9 acetylation at 6.1 uM after 24 hrs by Western blot analysis; type: cell-based
In short: (§4)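 Histones acid-extracted in 0.2 N HCl overnight at 4°C; protein measured by BCA. Samples run on 4-12% gels and transferred to nitrocellulose, blocked in 5% BSA. Probed overnight at 4°C for acetyl-H3K9, H3K18, H4K5, H4K8 and total H3/H4, then with IRDye secondaries; infrared imaging.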

[10] = target: T2, Histone deacetylase (Mus musculus); experiment: Inhibition of HDAC in mouse FL5.12 cells assessed as increase in histone H3 acetylation at 10 uM after 6 hrs by Western blot analysis; type: cell-based; in short: as §4
[11] = target: T2, Histone deacetylase (Mus musculus); experiment: Inhibition of HDAC in MEF assessed as increase in histone H4K8 acetylation at 5 uM after 6 hrs by Western blot analysis; type: cell-based; in short: as §4
[12] = target: T2, Histone deacetylase (Mus musculus); experiment: Inhibition of HDAC in MEF assessed as increase in histone H3 acetylation at 6.1 uM after 24 hrs by Western blot analysis; type: cell-based; in short: as §4
[13] = target: T2, Histone deacetylase (Mus musculus); experiment: Inhibition of HDAC in MEF assessed as increase in histone H3 acetylation at 10 to 20 uM after 6 hrs by Western blot analysis; type: cell-based; in short: as §4
[14] = target: T2, Histone deacetylase (Mus musculus); experiment: Inhibition of HDAC in MEF assessed as increase in histone H4 acetylation at 5 uM after 6 hrs by Western blot analysis; type: cell-based; in short: as §4
[15] = target: T1, Histone deacetylase (Homo sapiens); experiment: Inhibition of HDAC (unknown origin) at 5 uM; type: protein assay
[16] = target: T2, Histone deacetylase (Mus musculus); experiment: Inhibition of HDAC in MEF assessed as increase in histone H3K18 acetylation at 6.1 uM after 24 hrs by Western blot analysis; type: cell-based; in short: as §4
[17] = target: T2, Histone deacetylase (Mus musculus); experiment: Inhibition of HDAC in MEF assessed as increase in histone H3 acetylation at 5 uM after 6 hrs by Western blot analysis; type: cell-based; in short: as §4
[18] = target: T2, Histone deacetylase (Mus musculus); experiment: Inhibition of HDAC in MEF assessed as increase in histone H4K5 acetylation at 10 uM after 6 hrs by Western blot analysis; type: cell-based; in short: as §4
[19] = target: T2, Histone deacetylase (Mus musculus); experiment: Inhibition of HDAC in MEF assessed as increase in histone H3K9 acetylation at 5 uM after 6 hrs by Western blot analysis; type: cell-based; in short: as §4
[20] = target: T2, Histone deacetylase (Mus musculus); experiment: Inhibition of HDAC in MEF assessed as increase in histone H4 acetylation at 10 uM after 6 hrs by Western blot analysis; type: cell-based; in short: as §4
[21] = target: T2, Histone deacetylase (Mus musculus); experiment: Inhibition of HDAC in MEF assessed as increase in histone H3K18 acetylation at 5 uM after 6 hrs by Western blot analysis; type: cell-based; in short: as §4
[22] = target: T2, Histone deacetylase (Mus musculus); experiment: Inhibition of HDAC in MEF assessed as increase in histone H4K5 acetylation at 5 uM after 6 hrs by Western blot analysis; type: cell-based; in short: as §4
[23] = target: Histone deacetylase 1 (Homo sapiens) (UniProt Q13547); experiment: Inhibition of human recombinant HDAC1 at 20 uM after 15 to 30 mins by COLOR DE LYS-based colorimetric method; in short: as §3
Sequence of Histone deacetylase 1 (Homo sapiens) (Q13547 whole entry): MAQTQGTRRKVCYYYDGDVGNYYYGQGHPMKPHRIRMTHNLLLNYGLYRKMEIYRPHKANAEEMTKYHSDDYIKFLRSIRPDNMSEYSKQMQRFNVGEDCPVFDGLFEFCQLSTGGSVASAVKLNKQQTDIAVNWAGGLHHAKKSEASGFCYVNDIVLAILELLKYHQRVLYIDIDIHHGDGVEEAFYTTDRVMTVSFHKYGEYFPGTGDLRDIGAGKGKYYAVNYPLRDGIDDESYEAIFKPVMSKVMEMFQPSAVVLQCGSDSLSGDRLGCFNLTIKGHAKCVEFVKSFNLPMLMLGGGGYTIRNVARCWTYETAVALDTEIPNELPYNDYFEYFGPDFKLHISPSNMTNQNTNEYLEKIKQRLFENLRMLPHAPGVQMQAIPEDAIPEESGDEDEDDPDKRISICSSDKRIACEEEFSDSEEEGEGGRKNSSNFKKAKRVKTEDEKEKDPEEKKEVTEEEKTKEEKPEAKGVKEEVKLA

inhibition [5] | SMILES | IC50 (FL5.12 [1]) [µM] | Activity (FL5.12 [2]) [%] | Activity (FL5.12 [3]) [%] | Activity (FL5.12 [4]) | Activity (FL5.12 [6]) | Activity (FL5.12 [7]) | Activity (FL5.12 [8]) [%] | further results
inactive | CCCCCCCCc1ccc(CC(=O)[C@H]2C[C@H](OP(=O)(O)O)CN2)cc1.Cl | 25.3 | 5 | 8 | inactive | inactive |  |  | 
inactive | CCCCCCCCc1ccc(CC(O)[C@@H]2C[C@@H](O)CN2)cc1.Cl (some centres undefined) | 3 | 62 |  |  | Active | Active | 19 | 
inactive | CCCCCCCCc1ccc(CC(=O)[C@@H]2C[C@@H](OP(=O)(O)O)CN2)cc1.Cl | 25 | 3 | 0 | inactive | inactive |  |  | 

The next lines start with the molecule.

SMILES | inhibition [5] | IC50 (FL5.12 [1]) [µM] | Activity (FL5.12 [2]) [%] | Activity (FL5.12 [3]) [%] | Activity (FL5.12 [4]) | Activity (FL5.12 [6]) | Activity (FL5.12 [7]) | Activity (FL5.12 [8]) [%] | further results
CCCCCCCCc1ccc(CC(=O)[C@H]2C[C@H](O)CN2)cc1.Cl |  | 17.1 | 16 | 54 | Active | inactive | inactive | 11 | 
CCCCCCCCc1ccc(CCC(N)(CO)COP(=O)(O)O)cc1 (centres undefined) |  |  |  |  |  |  |  |  | inhibition [9]: inactive; inhibition [10]: inactive; inhibition [11]: inactive; inhibition [12]: inactive; inhibition [13]: inactive; inhibition [14]: inactive; inhibition [15]: 60 to 75%; inhibition [16]: inactive; inhibition [17]: inactive; inhibition [18]: inactive; inhibition [19]: inactive; inhibition [20]: inactive; inhibition [21]: inactive; inhibition [22]: inactive
CCCCCCCCc1ccc(C(=O)[C@@H]2CCCN2)cc1.Cl |  | > 40 | -4 | 33 | Active | inactive | inactive | -21 | 
CCCCCCCCc1ccc(C(=O)[C@H]2C[C@H](O)CN2)cc1.Cl |  | 15.3 | 51 | 41 | Active | Active | inactive | 12 | 
CCCCCCCCc1ccc(CC(O)[C@H]2C[C@H](O)CN2)cc1.Cl (some centres undefined) | inactive | 1.8 | 62 |  |  | Active | inactive | 9 | 
CCCCCCCCc1ccc(C(=O)[C@H]2C[C@H](CO)CN2)cc1.Cl |  | 19.6 | 19 | 61 | Active | inactive | inactive | 0 | 
CCCCCCCCc1ccc(CC(=O)[C@@H]2C[C@@H](O)CN2)cc1.Cl |  | 18.6 | 23 | 59 | Active | inactive | inactive | 13 | 
CCCCCCCCc1ccc(C(=O)C[C@H]2C[C@H](CO)CN2)cc1.Cl |  | 2 | 60 |  |  | Active | Active | 44 | inhibition [23]: inactive
